Screening results deposited in PubChem by The Scripps Research Institute Molecular Screening Center.
MBD2 inh = MBD2-methylated oligo binding inhibition; Q9UBB5; TR-FRET, MBD2 binding to methylated oligonucleotide; inhibition, % at 4.4 µM; hit rate 0.31% among 370,000; AID 686964; in the data active means inhibition above about 13%
Target sequence (Q9UBB5 whole entry, looked up): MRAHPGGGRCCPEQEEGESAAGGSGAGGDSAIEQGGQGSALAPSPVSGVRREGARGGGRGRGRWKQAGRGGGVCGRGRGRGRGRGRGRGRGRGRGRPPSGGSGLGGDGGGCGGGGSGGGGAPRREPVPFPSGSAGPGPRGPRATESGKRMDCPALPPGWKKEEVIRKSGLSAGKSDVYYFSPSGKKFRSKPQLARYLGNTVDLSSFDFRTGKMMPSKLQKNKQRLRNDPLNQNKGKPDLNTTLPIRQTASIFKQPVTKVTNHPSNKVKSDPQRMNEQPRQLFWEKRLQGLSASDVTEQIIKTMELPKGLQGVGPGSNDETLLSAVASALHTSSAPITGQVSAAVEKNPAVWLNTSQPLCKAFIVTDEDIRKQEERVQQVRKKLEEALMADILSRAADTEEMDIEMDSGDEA
TDP2 absorb = TDP2 (human) inhibition, absorbance primary screen; AID 720702; recombinant TDP2, T5PNP hydrolysis, p-nitrophenol absorbance 415 nm; O95551; inhibition, % at 12.8 µM; hit rate 0.34% among 370,000;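 active means inhibition above the mean of all tested compounds plus 3 SD, set per campaign, cut at about 25% in these data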
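test system = human TDP2 enzyme | input = TDP2 enzyme at 120 nM final | medium = 50 mM Tris-HCl pH 7.5 with Mg2+, KCl, DTT, BSA | also added = T5PNP substrate, 5 mM | times = 2 h at 37 °C | technique = epi absorbance | benchmarks = high control without enzyme, low control DMSO plus TDP2 | replication = each compound tested once, singlicate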
PRMT1 inh = blocks human protein arginine methyltransferase 1. Q99873. recombinant PRMT1, activity-based probe fluorescence polarization. inhibition, % at 2.79 µM. hit rate 1.3% among 370,000;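 active means inhibition above about 21% made by adding two undisclosed values, limit read from the data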
UHRF1 binding = human UHRF1 methylated DNA binding inhibitors; UHRF1 binding to methylated oligo, TR-FRET; inhibition, % at 4.4 µM; hit rate 0.75% among 370,000; Q96T88; in the data active means inhibition above about 21%;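 further: UHRF1 SRA domain binding a hemimethylated CpG hairpin DNA probe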
LEDGF integ inh = blocks HIV-1 LEDGF/p75-dependent DNA integration; hit rate 0.64% among 370,000; TR-FRET IN-LEDGF/p75 DNA integration, Eu/Cy5; AID 743269; inhibition, % at 3.7 µM;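 active means inhibition above the screen-wide mean plus 3 SD, cut at about 13% in these data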;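 further: signal is the Cy5 over europium emission ratio at 671 and 618 nm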
SIAE inh = blocks human sialic acid acetylesterase. Q9HAT2. SIAE FP-Rh probe binding, fluorescence polarization. inhibition, % at 9.66 µM. hit rate 0.69% among 370,000;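 active means inhibition above a cutoff: mean of compounds within the control limits plus 3 SD of those, cut at about 17% in these data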
SIAE confirm = human SIAE inhibition, confirmation; shares compounds with SIAE inh; SIAE FP-Rh activity-based probe, fluorescence polarization; inhibition, % at 9.66 µM; hit rate 13% among 2,300; AID 1117263;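 active means mean inhibition of the replicates above the hit cutoff set in the primary screen, cut at about 17% in these data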;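 further: inhibitors lower polarization as more probe stays unbound to SIAE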
Each line names hits and unclear results; the compound was inactive in the other large screens (follow-up assays come after a bar, where shown). Only some compounds are listed: those with a hit (about 3.3% of all), similar ones and a draw of the others.

O=C(O)C1=C[C@@H](c2csc3ccccc23)C[C@@H](OCc2ccc(CO)cc2)O1	SIAE inh 22.3 | SIAE confirm inactive
CCOC(=O)[C@@]12CCCC=C1N(CCc1ccc(Cl)cc1)C(=O)[C@H]2CC(=O)NCCCCc1ccccc1	none
CCOC(=O)c1sc2ccc(S(=O)(=O)N3CCCCC3)cc2c1N	SIAE inh 21 | SIAE confirm inactive
O=C(Nc1cc(Cl)ccc1F)C1CCCN1S(=O)(=O)c1cccc2cccnc12 (stereo not drawn)	none
CC(C)(N[C@@H](Cc1c[nH]c2ccccc12)C(=O)NCC(c1ccccc1)c1ccccc1)C(=O)NC1CCCCC1	none
Cc1[nH]n(-c2ncc(-c3ccccc3)s2)c(=O)c1C(c1ccc(Br)cc1)C(C#N)C#N (stereo not drawn)	SIAE inh 24 | SIAE confirm inactive
O=C(NS(=O)(=O)c1ccccc1[N+](=O)[O-])[C@H]1O[C@@H](n2ccc(=O)[nH]c2=O)[C@H](O)[C@@H]1O	SIAE inh 30 | SIAE confirm 30
Cc1c(NC(=O)/C(C#N)=C/c2ccc(-c3cc(Cl)ccc3Cl)o2)c(=O)n(-c2ccccc2)n1C	none
COc1ccc(C(=O)Nc2c(N)nc(SCC(=O)Nc3ccc(NC(C)=O)cc3)[nH]c2=O)cc1OC	SIAE inh 18.1 | SIAE confirm inactive
CCCN(CCC)C(=O)c1c(NC(=O)CC)sc2c1CCCCC2	SIAE inh 22 | SIAE confirm inactive
CC(C)NCC(=O)NC12CC3CC(CC(C3)C1)C2	SIAE inh 21.4 | SIAE confirm inactive
COc1ccc(C(=O)OCC(=O)c2ccc(CNC(C)=O)s2)cc1	SIAE inh 24 | SIAE confirm inactive
O=C(N/N=C/c1ccoc1)c1ccccc1O	SIAE inh 19 | SIAE confirm inactive
COc1ccc(CN(CCN2CCOCC2)C(=O)c2ccccc2C)cc1OC	none
O=C(Nc1ccc(F)c(Cl)c1)Nc1csc2ccccc12	SIAE inh 23 | SIAE confirm inactive
CNC(=O)c1c(NC(=O)c2ccc(S(=O)(=O)N3CCCCC3C)cc2)sc2c1CCN(C)C2 (stereo not drawn)	SIAE inh 17.3 | SIAE confirm inactive
COc1ccc(N2CCN(C(=O)CCS(=O)(=O)c3ccc(OC)cc3)CC2)cc1	none
COC(=O)C1CN(C2CCCC2)CCS(=O)(=O)N1Cc1ccc(C)cc1 (stereo not drawn)	none
CCCCNC(=O)C[C@@H]1C(=O)N2CCCC3=C2[C@@]1(C(=O)OC)CCCC3	none
COc1ccc(Nc2nnc(SC(C(=O)Nc3ccc(OC)c(Cl)c3)c3ccccc3)s2)cc1 (stereo not drawn)	SIAE inh 20.2 | SIAE confirm inactive
Cc1csc(N/N=C/c2ccc(O)c([N+](=O)[O-])c2)n1	PRMT1 inh 47.8, SIAE inh 17.4 | SIAE confirm inactive
COCCNC(=O)c1nc2ccccc2s1	SIAE inh 18.7 | SIAE confirm inactive
Clc1ccc2c(N/N=C/c3ccc(Br)cc3)ccnc2c1	SIAE inh 19.1 | SIAE confirm inactive
O=[N+]([O-])c1ccc(-c2ccc(/C=N/O)o2)cc1	SIAE inh 25 | SIAE confirm inactive
O=C(/C=C/c1ccc(F)cc1)NC(=S)Nc1ccccc1O	none
O=Cc1cc2ccccc2nc1SCc1ccc(Cl)cc1	SIAE inh 27 | SIAE confirm inactive
CC1(C)CC(Nc2ccc(Nc3ccccc3)cc2)CC(C)(C)N1	PRMT1 inh 23, SIAE inh 20 | SIAE confirm inactive
C=CCOC(=O)N1CCN(C(=O)c2ccc3c(c2)nc(C)n3C2CCCC2)CC1	none
C/C(=N/Nc1ccc([N+](=O)[O-])cc1)c1c[nH]c2ccccc12	SIAE inh 34.2 | SIAE confirm inactive
O=C(NCCc1ccccc1)OCc1cn(Cc2ccc(C(F)(F)F)cc2)nn1	none
O=C(Nc1cccc(-c2csc(Nc3ccc(Cl)cc3)n2)c1)c1cc([N+](=O)[O-])cc(C(F)(F)F)c1	SIAE inh 28.6 | SIAE confirm inactive
O=C1N=c2ccccc2=C1c1sc(=S)n(-c2ccc(O)cc2)c1O	SIAE inh 21.9 | SIAE confirm inactive
CC(CCc1ccccc1)NC(=O)CSc1cccc[n+]1[O-] (stereo not drawn)	SIAE inh 18.9 | SIAE confirm inactive
NS(=O)(=O)c1ccc(CCNC(=O)c2cccc3ccccc23)cc1	none
Cc1cccc(NC(=O)CN(C)S(=O)(=O)c2cccc3cccnc23)c1C	none
COc1cccc2c1C(=O)c1c(O)c3c(c(O)c1C2=O)CC(O)(C(C)=O)CC3OC1CC(O)C(O)C(C)O1 (stereo not drawn)	MBD2 inh 77.6, PRMT1 inh active, UHRF1 binding 81.0, SIAE inh 68.2 | SIAE confirm 55.3
O=C(CN1CCN(Cc2ccccc2)CC1)N/N=C\c1c2ccccc2cc2ccccc12	none
COc1ccc(/C=N/NC(=O)c2ccc(O)cc2)cc1CN1CCCc2ccccc21	SIAE inh 25.9 | SIAE confirm inactive
CN(Cc1ccco1)S(=O)(=O)c1ccc2c(c1)CCN2C(=O)CC(C)(C)C	none
CCc1nnn2c1Cn1c3ccccc3c(=O)n1[C@@H](C(C)C)C2	none
COC(=O)[C@]12C[C@H](CC(=O)NCc3cccc(C(F)(F)F)c3)C(=O)N(Cc3ccc(Cl)cc3Cl)C1=C[C@H](C(C)C)O[C@@H]2C1CC1	none
Cc1ccc(S(=O)(=O)N2c3ccccc3C[C@H]2CCC(=O)c2ccccc2)cc1	none
O=S(=O)(c1ccc(Br)cc1)n1c(Cc2ccccc2)nc2ccccc21	none
COc1ccc(Nc2nc(-c3cccc(OC)c3O)nc3ccccc23)cc1	SIAE inh 18 | SIAE confirm inactive
Cc1ccccc1NC(=O)[C@@H]1CCCN1S(=O)(=O)c1cccc2cccnc12	none
O=S(=O)(NCc1cn(Cc2ccccc2)nn1)c1ccccc1Br	none
Oc1ccc(-c2nc3ccccc3s2)c(O)c1	none
CN(C)Cc1c(O)ccc2occ(C(=O)c3ccc(F)cc3)c12	SIAE inh 22.2 | SIAE confirm inactive
COC(=O)c1cccc(N2C(=O)C(Cl)=C(N3CCOCC3)C2=O)c1	none
